Source: ChEMBL document CHEMBL1165965, “Synthesis and structure-activity relationships of 1,2,3,4-tetrahydropyrido[2,3-b]pyrazines as potent and selective inhibitors of the anaplastic lymphoma kinase” (Bioorg Med Chem, 2010)

Tests used:
[1] = target: T1, Inhibitor of nuclear factor kappa-B kinase subunit beta (Homo sapiens) (UniProt O14920); test: Inhibition of IKK-beta at 1 uM
T1 sequence (whole entry): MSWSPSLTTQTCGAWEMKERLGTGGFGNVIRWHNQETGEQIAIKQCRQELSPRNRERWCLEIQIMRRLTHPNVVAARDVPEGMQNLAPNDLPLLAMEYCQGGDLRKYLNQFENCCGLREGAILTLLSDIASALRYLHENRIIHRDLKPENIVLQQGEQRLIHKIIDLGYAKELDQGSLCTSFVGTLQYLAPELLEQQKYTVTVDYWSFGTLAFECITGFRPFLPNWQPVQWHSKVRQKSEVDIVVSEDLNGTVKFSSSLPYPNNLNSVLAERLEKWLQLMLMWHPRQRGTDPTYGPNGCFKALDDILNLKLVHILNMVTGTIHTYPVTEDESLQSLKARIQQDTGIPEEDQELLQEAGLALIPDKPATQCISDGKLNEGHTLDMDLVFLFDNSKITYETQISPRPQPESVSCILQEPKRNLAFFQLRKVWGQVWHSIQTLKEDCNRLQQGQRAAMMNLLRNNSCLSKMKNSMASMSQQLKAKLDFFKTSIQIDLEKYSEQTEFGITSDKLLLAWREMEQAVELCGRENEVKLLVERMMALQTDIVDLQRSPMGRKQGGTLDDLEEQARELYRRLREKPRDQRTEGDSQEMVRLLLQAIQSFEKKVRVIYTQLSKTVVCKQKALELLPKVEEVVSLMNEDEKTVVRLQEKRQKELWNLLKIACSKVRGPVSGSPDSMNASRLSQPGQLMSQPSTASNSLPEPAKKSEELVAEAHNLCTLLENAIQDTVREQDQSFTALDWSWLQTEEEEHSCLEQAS

[2] = test system: Mast/stem cell growth factor receptor Kit (Homo sapiens), P10721 [V559D,V654A]; test: Inhibition of KIT V559D,V654A mutant at 1 uM
Procedure, shortened: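 Single-concentration screen on the Ambit KINOMEscan platform, run against a panel of 250–400 kinases. Per-kinase inhibition was also summarized as S(90), the fraction of kinases inhibited by more than 90%.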

[3] = test system: Phosphatidylinositol 4,5-bisphosphate 3-kinase catalytic subunit alpha isoform (Homo sapiens), P42336 [H1047Y]; test: Inhibition of PIK3CA H1047Y mutant at 1 uM
[4] = target: SRSF protein kinase 1 (Homo sapiens) (UniProt Q96SB4); test: Inhibition of SRPK1 at 1 uM
[5] = target: Casein kinase I isoform delta (Homo sapiens) (UniProt P48730); test: Inhibition of CSNK1D at 1 uM
Procedure, shortened: (§1)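 Single-concentration screen using Ambit Bioscience KINOMEscan technology across a panel of 250–400 kinases. Per-kinase inhibition from this screen was summarized as S(90), the fraction of kinases inhibited by more than 90%.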

[6] = target: T2, Megakaryocyte-associated tyrosine-protein kinase (Homo sapiens) (UniProt P42679); test: Inhibition of CTK at 1 uM
T2 sequence (whole entry): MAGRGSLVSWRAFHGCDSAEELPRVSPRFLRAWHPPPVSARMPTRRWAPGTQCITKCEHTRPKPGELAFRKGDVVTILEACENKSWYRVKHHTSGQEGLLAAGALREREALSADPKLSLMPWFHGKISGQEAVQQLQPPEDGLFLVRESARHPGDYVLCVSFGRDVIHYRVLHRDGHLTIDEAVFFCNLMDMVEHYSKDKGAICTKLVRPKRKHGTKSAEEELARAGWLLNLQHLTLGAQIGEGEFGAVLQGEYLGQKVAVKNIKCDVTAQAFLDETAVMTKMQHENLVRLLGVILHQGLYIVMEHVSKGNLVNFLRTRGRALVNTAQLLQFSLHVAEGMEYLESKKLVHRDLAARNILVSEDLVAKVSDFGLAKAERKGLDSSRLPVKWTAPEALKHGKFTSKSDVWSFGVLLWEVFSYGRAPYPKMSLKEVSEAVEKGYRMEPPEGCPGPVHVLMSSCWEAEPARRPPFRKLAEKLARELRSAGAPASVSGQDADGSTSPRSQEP

[7] = target: T3, Ephrin type-A receptor 6 (Homo sapiens) (UniProt Q9UF33); test: Inhibition of EPHA6 at 1 uM; procedure, shortened: as §1
T3 sequence (whole entry): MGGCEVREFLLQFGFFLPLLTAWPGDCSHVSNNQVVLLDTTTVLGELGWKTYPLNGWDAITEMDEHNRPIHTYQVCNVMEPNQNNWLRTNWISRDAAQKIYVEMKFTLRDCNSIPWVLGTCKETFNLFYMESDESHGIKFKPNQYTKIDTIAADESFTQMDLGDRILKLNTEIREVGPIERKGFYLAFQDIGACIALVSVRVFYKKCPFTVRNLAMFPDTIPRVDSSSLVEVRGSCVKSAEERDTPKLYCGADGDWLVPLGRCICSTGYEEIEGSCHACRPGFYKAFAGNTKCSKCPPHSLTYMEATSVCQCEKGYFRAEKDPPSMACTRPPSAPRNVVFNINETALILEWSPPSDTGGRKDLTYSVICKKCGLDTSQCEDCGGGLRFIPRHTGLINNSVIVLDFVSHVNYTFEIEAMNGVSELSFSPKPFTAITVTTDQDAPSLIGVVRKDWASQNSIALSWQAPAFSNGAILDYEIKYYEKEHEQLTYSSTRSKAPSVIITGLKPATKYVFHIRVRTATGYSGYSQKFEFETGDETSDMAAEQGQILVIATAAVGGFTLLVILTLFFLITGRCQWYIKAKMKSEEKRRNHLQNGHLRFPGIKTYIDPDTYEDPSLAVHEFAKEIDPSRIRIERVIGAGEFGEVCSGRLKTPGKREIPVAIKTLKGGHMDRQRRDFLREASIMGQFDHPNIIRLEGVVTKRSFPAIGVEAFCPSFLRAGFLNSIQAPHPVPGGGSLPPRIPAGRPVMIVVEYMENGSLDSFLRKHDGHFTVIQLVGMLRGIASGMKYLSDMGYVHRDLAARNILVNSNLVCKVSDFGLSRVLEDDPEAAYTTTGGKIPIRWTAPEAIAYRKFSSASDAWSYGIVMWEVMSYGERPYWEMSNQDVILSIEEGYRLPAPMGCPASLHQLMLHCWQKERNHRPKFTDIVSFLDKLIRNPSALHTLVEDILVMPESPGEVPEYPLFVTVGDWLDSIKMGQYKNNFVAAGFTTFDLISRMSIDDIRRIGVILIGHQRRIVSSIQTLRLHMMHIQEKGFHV

Measured: inhibition

Chain of Phosphatidylinositol 4,5-bisphosphate 3-kinase catalytic subunit alpha isoform (Homo sapiens), P42336 [H1047Y] (P42336 whole entry H1047Y, canonical isoform): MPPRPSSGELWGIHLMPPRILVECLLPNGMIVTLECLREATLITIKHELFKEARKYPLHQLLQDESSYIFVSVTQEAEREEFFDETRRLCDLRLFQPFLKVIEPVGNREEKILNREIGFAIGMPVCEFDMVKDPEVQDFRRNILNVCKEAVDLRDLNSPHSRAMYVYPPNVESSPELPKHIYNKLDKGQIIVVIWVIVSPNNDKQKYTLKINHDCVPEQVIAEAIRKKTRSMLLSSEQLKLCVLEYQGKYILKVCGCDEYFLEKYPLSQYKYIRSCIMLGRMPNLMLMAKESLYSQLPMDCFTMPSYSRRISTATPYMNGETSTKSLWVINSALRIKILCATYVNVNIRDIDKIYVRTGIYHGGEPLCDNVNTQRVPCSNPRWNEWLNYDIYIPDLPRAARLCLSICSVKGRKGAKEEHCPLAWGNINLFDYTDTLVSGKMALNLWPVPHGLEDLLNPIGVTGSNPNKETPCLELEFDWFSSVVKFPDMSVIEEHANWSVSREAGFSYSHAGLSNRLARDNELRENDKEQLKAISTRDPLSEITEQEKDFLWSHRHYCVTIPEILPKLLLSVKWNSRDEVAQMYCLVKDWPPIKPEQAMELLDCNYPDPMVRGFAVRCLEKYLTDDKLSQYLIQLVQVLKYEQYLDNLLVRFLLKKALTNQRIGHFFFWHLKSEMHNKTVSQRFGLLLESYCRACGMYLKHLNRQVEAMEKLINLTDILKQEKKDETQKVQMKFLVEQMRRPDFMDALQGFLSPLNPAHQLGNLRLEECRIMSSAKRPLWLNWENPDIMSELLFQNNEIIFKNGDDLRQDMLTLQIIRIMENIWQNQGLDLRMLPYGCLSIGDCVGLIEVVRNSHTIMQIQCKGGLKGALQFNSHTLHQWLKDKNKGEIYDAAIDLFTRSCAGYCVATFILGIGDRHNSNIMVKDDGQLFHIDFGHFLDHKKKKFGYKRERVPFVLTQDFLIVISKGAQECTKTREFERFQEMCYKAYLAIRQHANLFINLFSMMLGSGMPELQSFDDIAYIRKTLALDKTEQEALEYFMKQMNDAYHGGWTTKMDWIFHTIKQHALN
Chain of SRSF protein kinase 1 (Homo sapiens) (Q96SB4 whole entry, canonical isoform): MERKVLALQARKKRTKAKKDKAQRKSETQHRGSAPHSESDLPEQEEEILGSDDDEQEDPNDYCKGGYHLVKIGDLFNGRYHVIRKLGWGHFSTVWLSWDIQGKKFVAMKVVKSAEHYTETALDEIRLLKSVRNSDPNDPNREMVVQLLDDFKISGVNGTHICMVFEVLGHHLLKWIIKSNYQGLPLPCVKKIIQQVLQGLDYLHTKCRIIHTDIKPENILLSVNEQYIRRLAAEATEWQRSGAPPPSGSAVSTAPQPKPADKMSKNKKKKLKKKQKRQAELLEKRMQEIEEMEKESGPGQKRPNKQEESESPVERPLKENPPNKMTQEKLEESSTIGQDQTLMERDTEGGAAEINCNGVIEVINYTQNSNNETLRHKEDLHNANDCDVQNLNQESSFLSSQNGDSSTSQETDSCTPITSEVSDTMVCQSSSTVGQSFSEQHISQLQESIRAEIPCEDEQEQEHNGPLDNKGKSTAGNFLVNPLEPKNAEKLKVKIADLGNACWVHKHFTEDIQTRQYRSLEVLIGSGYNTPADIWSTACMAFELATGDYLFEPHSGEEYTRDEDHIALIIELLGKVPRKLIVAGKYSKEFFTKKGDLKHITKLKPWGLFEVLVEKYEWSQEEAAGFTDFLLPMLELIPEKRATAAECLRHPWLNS
Chain of Mast/stem cell growth factor receptor Kit (Homo sapiens), P10721 [V559D,V654A] (P10721 whole entry V559D/V654A): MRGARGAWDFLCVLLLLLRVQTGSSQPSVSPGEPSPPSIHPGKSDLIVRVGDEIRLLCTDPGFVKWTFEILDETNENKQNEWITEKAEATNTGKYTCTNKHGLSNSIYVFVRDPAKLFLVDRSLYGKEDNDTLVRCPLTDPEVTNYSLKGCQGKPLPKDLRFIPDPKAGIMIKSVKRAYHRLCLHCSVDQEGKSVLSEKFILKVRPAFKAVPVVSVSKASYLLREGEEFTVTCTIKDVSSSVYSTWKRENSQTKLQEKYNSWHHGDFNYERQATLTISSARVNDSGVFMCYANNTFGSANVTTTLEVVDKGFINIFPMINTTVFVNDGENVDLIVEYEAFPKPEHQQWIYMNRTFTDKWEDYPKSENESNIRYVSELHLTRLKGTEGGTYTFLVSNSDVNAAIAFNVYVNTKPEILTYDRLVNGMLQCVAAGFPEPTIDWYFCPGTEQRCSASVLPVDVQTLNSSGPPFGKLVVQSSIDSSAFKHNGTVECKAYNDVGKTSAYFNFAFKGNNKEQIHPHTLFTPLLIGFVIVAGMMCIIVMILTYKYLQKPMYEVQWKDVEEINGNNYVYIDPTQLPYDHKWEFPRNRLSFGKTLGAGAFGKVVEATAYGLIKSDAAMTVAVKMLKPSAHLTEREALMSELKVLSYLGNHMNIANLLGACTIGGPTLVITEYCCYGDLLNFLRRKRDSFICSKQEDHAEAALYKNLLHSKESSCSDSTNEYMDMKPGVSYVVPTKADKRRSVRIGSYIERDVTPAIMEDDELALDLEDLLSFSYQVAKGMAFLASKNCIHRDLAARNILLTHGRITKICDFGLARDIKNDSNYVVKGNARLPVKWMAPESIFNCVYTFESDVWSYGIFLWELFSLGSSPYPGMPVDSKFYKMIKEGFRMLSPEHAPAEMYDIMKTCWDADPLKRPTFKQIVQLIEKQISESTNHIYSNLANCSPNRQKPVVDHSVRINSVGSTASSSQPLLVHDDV
Chain of Casein kinase I isoform delta (Homo sapiens) (P48730 whole entry, looked up, canonical isoform): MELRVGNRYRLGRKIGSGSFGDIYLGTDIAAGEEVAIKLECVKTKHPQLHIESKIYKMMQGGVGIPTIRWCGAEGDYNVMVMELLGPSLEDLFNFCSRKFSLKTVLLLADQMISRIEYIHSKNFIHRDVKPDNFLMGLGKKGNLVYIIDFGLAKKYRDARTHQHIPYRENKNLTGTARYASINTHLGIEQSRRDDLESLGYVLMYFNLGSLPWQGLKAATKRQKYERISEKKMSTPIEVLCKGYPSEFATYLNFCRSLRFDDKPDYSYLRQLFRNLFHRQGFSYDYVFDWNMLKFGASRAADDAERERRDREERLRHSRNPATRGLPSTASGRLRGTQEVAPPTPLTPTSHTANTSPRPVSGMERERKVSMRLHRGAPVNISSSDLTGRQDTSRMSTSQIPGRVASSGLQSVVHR

CN1CCN(c2ccc(-c3cnc4c(c3)N(Cc3cc(Cl)ccc3Cl)CCN4)cn2)CC1
< 50%: all assays above

CN1CCN(c2ccc(-c3cnc4c(c3)N(Cc3cc(Cl)ccc3C(F)(F)F)CCN4)cn2)CC1
< 50%: all assays above

CN1CCN(c2ccc(-c3cnc4c(c3)N(Cc3c(F)ccc(F)c3Cl)CCN4)cn2)CC1
< 50%: all assays above

O=C(c1ccc(-c2cnc3c(c2)N(Cc2cc(Cl)ccc2C(F)(F)F)CCN3)cc1)N1CCC(N2CCCC2)CC1
not listed: [1] | [3]
< 50%: all other assays above

COC1CCN(C(=O)c2ccc(-c3cnc4c(c3)N(Cc3cc(Cl)ccc3C(F)(F)F)CCN4)cc2)CC1
not listed: [1] | [3]
< 50%: all other assays above

FC(F)(F)c1ccc(Cl)cc1CN1CCNc2ncc(-c3ccnc(N4CCNCC4)c3)cc21
< 50%: all assays above

CN1CCN(c2ccc(-c3cnc4c(c3)N(Cc3cc(F)ccc3F)CCN4)cn2)CC1
< 50%: all assays above

O=C(c1ccc(-c2cnc3c(c2)N(Cc2cc(Cl)ccc2C(F)(F)F)CCN3)cc1)N1CCCCC1
not listed: [1] | [3]
< 50%: all other assays above

CC(=O)N1CCN(c2cc(-c3cnc4c(c3)N(Cc3cc(Cl)ccc3C(F)(F)F)CCN4)ccn2)CC1
< 50%: all assays above

O=C(O)c1ccc(-c2cnc3c(c2)N(Cc2cc(Cl)ccc2C(F)(F)F)CCN3)cc1
< 50%: [2] | [4] | [5] | [7]
